Data on one compound can be found in ChEMBL document CHEMBL3864121, “Development of ebsulfur analogues as potent antibacterials against methicillin-resistant Staphylococcus aureus” (Bioorg Med Chem, 2016).

The source made the active and inactive calls. No cut-off for these calls is given here.

Data set [1] relates to Staphylococcus aureus. Briefly: Bacteriostatic activity against methicillin-resistant Staphylococcus aureus S22 at MIC measured up to 3 to 6 hrs by time kill analysis. The data set is classed as functional.
Data set [2] is described as follows: Cytotoxicity against mouse RBCs assessed as hemolysis up to […] measured after 1 hr. The class given is toxicity, Erythrocyte. Conditions: mouse red blood cells, read-out: Activity.
The species entered for the next data set is Mus musculus. Briefly: Cytotoxicity against mouse RBCs assessed as hemolysis at 0.24 to 31.2 ug/ml measured after 1 hr. The data set is classed as toxicity. Conditions: erythrocyte. In outline:
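Murine red blood cells were exposed to compounds at various concentrations, with amikacin as a control. Percent hemolysis was scored against untreated cells (0%) and 1% Triton X (100%).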

Data set [3] relates to Staphylococcus aureus. As to the kind of experiment: Antibacterial activity against methicillin-resistant Staphylococcus aureus S22 using 1 10^6CFU/ml measured after overnight incubation by broth double-dilution method. The data set is classed as functional.
The test system of data set [4] is Staphylococcus aureus. As to the kind of experiment: Bacteriostatic activity against methicillin-resistant Staphylococcus aureus S22 at 4 times MIC measured after 24 hrs by time kill analysis. The data set is classed as functional.
The subject of data set [5] is Staphylococcus aureus. Briefly: Bacteriostatic activity against methicillin-resistant Staphylococcus aureus S22 at 0.5 times MIC measured up to 3 to 6 hrs by time kill analysis. The data set is classed as functional.
Data set [6] deals with Staphylococcus aureus. As to the kind of experiment: Antibiofilm activity against methicillin-sensitive Staphylococcus aureus ATCC 6538 assessed as reduction of biofilm at […] ug/ml measured after 24 hrs by crystal violet staining based method relative to control. The data set is classed as functional. Details: scale not given: the % may be the effect or the level left.
Data set [7] has as its system Staphylococcus epidermidis RP62A. Briefly: Inhibition of thioredoxin reductase in Staphylococcus epidermidis ATCC 35984 assessed as induction of ROS production at 1 to 4 times MIC measured after 1 hr by DCFH-DA staining-based fluorescence microscopic analysis. In outline: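 Untreated cells served as the negative control and 1 mM H2O2 as the positive control. Cells were stained with DCFH-DA (40 µg/mL) and ROS were visualized by fluorescence microscopy.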

Turning to `O=c1c2ccccc2sn1-c1ccccc1`, the outcome (in the data set with Staphylococcus aureus [1]; in the data set with Staphylococcus aureus [3]; in the data set on Staphylococcus aureus [4]; in the data set with Staphylococcus aureus [5]; in data set [7]) was Active. Moreover, in data set [2], the hemolysis at 1 h was at most 20%. Also, the Activity result is recorded as “Non-Toxic” in the data set filed under Mus musculus and 40% in the data set on Staphylococcus aureus [6].
